Common to all, as to format: functional, cell-based
The subject of one assay is Col2. Briefly: Inhibition of Col2 human colon cancer cell proliferation. The essentials:
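Col2 human colon cancer cells grown in MEME with 10% NAA, antibiotic-antimycotic and 10% FBS at 37 °C, 5% CO2. Exponentially growing cells seeded onto compounds dissolved in DMSO and grown 3 days at 37 °C. Cells TCA-fixed, stained with 0.4% sulforhodamine B in 1% acetic acid, dye solubilized in 0.1 M Tris, A515 read. % growth computed against day-0 and DMSO-control absorbances.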

The test system of assay [1] is Ishikawa. As to the kind of experiment: Antiestrogenic effects in Ishikawa cells. Conditions: Homo sapiens.
Assay [2] has as its system Ishikawa. Briefly: Inhibition of Ishikawa cell proliferation.
The subject of assay [3] is Ishikawa. Briefly: Inhibition of antiestrogenic response in Ishikawa cells.
Setting [4] is: Homo sapiens, Ishikawa, read-out: IC50.

Converted amounts (≈) assume the structure as drawn.

The IC50 is the point on the concentration scale where inhibition reaches its midpoint. For `COc1cc(C[C@H]2COC(c3ccc(O)c(OC)c3)[C@@]2(O)CO)ccc1O` (stereo partly drawn), the IC50 in the assay with Col2 and with Ishikawa [1] was greater than 10 µg/mL in each case.
As for `CO[C@@H]1[C@@H](O)[C@H](C)O[C@@H](OC2CC[C@@]3(C)[C@H](CC[C@@H]4[C@@H]3C3OC3[C@]3(C)[C@H](C5=CC(=O)OC5)CC[C@]43O)C2)[C@@H]1O` (stereo in doubt; 1), the IC50 in the assay with Ishikawa [2] (ishikawa) stood at 0.015 µg/mL (≈ 0.0273 µM); with Ishikawa [3] (ishikawa) it was 0.0042 µg/mL (≈ 0.00765 µM).
For `CO[C@@H]1[C@@H](O)[C@H](C)O[C@@H](OC2CC[C@@]3(C)[C@H](CC[C@@H]4[C@@H]3C3OC3[C@]3(C)[C@H](C5=CC(=O)OC5)CC[C@]43O)C2)[C@@H]1O` (stereo in doubt; 2), the concentration for half-maximal inhibition (IC50) in the assay on Col2 is no more than 5 µg/mL; with Ishikawa [1] it was no more than 5 µg/mL; in the assay on Ishikawa [2] (setting [4]), 0.02 µg/mL (≈ 0.0365 µM); in the assay on Ishikawa [3] (setting [4]) it was 0.008 µg/mL (≈ 0.0146 µM).

For the origin of these results see ChEMBL document CHEMBL1133040, “Activity-guided isolation of constituents of Cerbera manghas with antiproliferative and antiestrogenic activities” (Bioorg Med Chem Lett, 2000).
